According to ChEMBL document CHEMBL2093137, “WHO-TDR NTD Screening”:
≈ marks a conversion by molar mass, not a printed value.

What was measured:
[1] = WHO-TDR: Cytotoxicity; assay type: toxicity, cell-based; conditions: human, MRC5 cells
Plasmodium falciparum K1 = experiment: WHO-TDR: Malaria; assay type: functional, organism-based, Homo sapiens; conditions: Erythrocyte
How it was run: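 A diverse library of 10,000 compounds from Life Chemicals, filtered for drug-likeness and reactive groups, was screened against the intra-erythrocytic Plasmodium falciparum K1 strain in human red blood cells. Previously published standard procedures were followed, with a reference drug as positive control. Antiplasmodial potency is given as IC50.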

Trypanosoma cruzi = experiment: WHO-TDR: Chagas disease; assay type: functional, organism-based, Homo sapiens; conditions: MRC5
How it was run: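 Each IC50 reflects antiparasitic potency against intracellular amastigotes of Trypanosoma cruzi Tulahuen CL2 beta-galactosidase strain. These were cultured in MRC-5SV2 human lung fibroblasts and exposed to a 10,000-compound diverse Life Chemicals library screened according to published standard procedures with a reference drug as positive control.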

[2] = tested on: Trypanosoma brucei brucei; experiment: WHO-TDR: Human African Trypanosomiasis (HAT); assay type: functional, organism-based; conditions: Squib-427
How it was run: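 A diverse library of 10,000 compounds from Life Chemicals, filtered for drug-likeness and reactive groups, was screened against bloodstream forms of Trypanosoma brucei Squib 427 strain in a whole-organism assay. Previously published standard procedures were followed, with reference drugs serving as positive controls. Antiparasitic potency is given as IC50.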

Leishmania infantum = experiment: WHO-TDR: Leishmaniasis; assay type: functional, organism-based, Mus musculus; conditions: Macrophage
How it was run: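 A diverse library of 10,000 compounds from Life Chemicals, filtered for drug-likeness and reactive groups, was screened against whole organisms. The targets were intracellular amastigotes of Leishmania infantum MHOM/MA(BE)/67 growing in murine peritoneal macrophages. Previously published standard procedures were followed, with a reference drug as positive control. Antiparasitic potency is given as IC50.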

Schistosoma mansoni = experiment: WHO-TDR: Schistosomiasis; assay type: functional; design: concentration or dose not given beside the values
How it was run: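 Percent inhibition and IC50 describe activity against whole Schistosoma mansoni worms of the Puerto Rican strain, tested as larvae and/or adults. The compounds screened were a diverse set of 10,000 from Life Chemicals, filtered for drug-likeness and reactive groups. Testing followed previously published standard procedures, with a reference drug as positive control.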

Onchocerca lienalis = experiment: (§1) WHO-TDR: Onchocerciasis; assay type: functional; design: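 at 12.5 µM on microfilariae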
How it was run: (§2)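 Percent inhibition and IC50 describe activity against microfilariae of Onchocerca ochengi or Onchocerca lienalis, used as animal-pathogen substitutes for the human parasite. The compounds tested made up a 10,000-member diverse library from Life Chemicals.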

Brugia malayi [3] = experiment: (§3) WHO-TDR: Lymphatic Filariasis; assay type: functional; design: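 tested at 10 µM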
How it was run: (§4)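 The screening set was a 10,000-compound diverse library from Life Chemicals, filtered for drug-likeness and for reactive groups. It was run against Brugia malayi microfilariae as whole organisms, using previously published standard procedures. Reference drugs acted as positive controls, and activity is reported both as percent inhibition and as IC50.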

Brugia malayi [4] = experiment: as §3; assay type: functional, organism-based; how it was run: as §4
Brugia malayi [5] = experiment: as §3; assay type: functional; design: concentration or dose not given beside the values; how it was run: as §4; remark: listed apart in the source
Onchocerca ochengi = experiment: as §1; assay type: functional; design: concentration or dose not given beside the values; how it was run: as §2;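 also: at 12.5 µM on microfilariae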

SMILES | IC50 [1] [µg/mL] | IC50 (Plasmodium falciparum K1) [µg/mL] | IC50 (Trypanosoma cruzi) [µg/mL] | IC50 [2] [µg/mL] | IC50 (Leishmania infantum) [µg/mL] | % Inhibition (Schistosoma mansoni) [%] | % Inhibition (Onchocerca lienalis) [%] | % Inhibition (Brugia malayi [3]) [%] | IC50 (Brugia malayi [4]) [µM] | % Inhibition (Brugia malayi [5]) [%] | % Inhibition (Onchocerca ochengi) [%]
O=C(Nc1nc(-c2ccccn2)cs1)c1ccc2c(c1)CCCC2 | > 10.1 | 9.24 (≈ 27.5 µM) | > 10.1 | > 10.1 | > 10.1 | 12.5 | 60 | 100 | 1.91 | 50 | 
CCOC(=O)c1c(NC(=O)CSc2nc3c([nH]c4ccccc43)c(=O)n2-c2ccccc2)sc2c1CCC2 | > 16.3 | > 16.3 | > 16.3 | > 17.4 | 5.29 (≈ 9.71 µM) | 0 | 0 | 100 | 4.37 | 25 | 
CN(Cc1ccco1)S(=O)(=O)c1ccc(C(=O)Nc2nc3c(s2)CSc2ccccc2-3)cc1 | > 14.9 | > 14.9 | 3.86 (≈ 7.76 µM) | 2.24 (≈ 4.49 µM) | > 14.9 | 91.7 | 0 | 100 | 3.97 | 40 | 
O=C(CCS(=O)(=O)c1ccccc1)N(CCCN1CCOCC1)c1nc2ccccc2s1 | 2.88 (≈ 6.09 µM) | > 15.3 | 8.52 (≈ 18 µM) | 4.9 (≈ 10.3 µM) | 5.81 (≈ 12.3 µM) | 0 | 9.31 | 100 | 6.05 | 60 | 
CCn1ccc(C(=O)Nc2nc(-c3cc(Cl)ccc3Cl)cs2)n1 | > 11 | > 11 | > 11 | 3.52 (≈ 9.6 µM) | > 11 | 50 |  | 100 | 5.18 | 0 | 50
COc1cccc2sc(Nc3sc4c(c3C(N)=O)CCCC4)nc12 | 3.58 (≈ 9.95 µM) | 4.55 (≈ 12.7 µM) | 3 (≈ 8.35 µM) | 0.947 (≈ 2.63 µM) | 4.55 (≈ 12.7 µM) | 12.5 |  | 100 | 4.51 | 50 | 
COc1cccc2sc(Nc3nc4c(s3)CCCC4)nc12 | > 9.52 | > 9.52 | > 9.52 | 3.81 (≈ 12 µM) | > 9.52 | 0 |  | 100 | 3.44 | 50 | 
COc1cccc(C(=O)Nc2nnc(-c3ccc4c(c3)CCCC4)o2)c1 | > 10.5 | > 10.5 | > 10.5 | > 11.2 | 3.31 (≈ 9.49 µM) | 25 |  | 100 | 2.18 | 50 | 
CCOC(=O)c1sc(NC(=O)C(C)Sc2ncnc3ccccc23)c(C(=O)OCC)c1C (centres undefined) | > 14.2 | > 14.2 | > 14.2 | > 14.2 | > 14.2 | 0 |  | 100 | 4.36 | 0 | 
O=C(Nc1nc2c(F)cc(F)cc2s1)c1nc2ccccc2s1 | > 10.4 | > 10.4 | > 10.4 | > 11.1 | > 10.4 | 0 |  | 100 | 3.27 | 50 | 
CCCCc1ccc(NC(=O)CSc2cn(CC)c3ccccc23)cc1 | > 11 | > 11 | 2.93 (≈ 7.99 µM) | 3.56 (≈ 9.71 µM) | > 11 | 0 |  | 100 | 3.54 | 0 | 
Cc1nc2ccc3nc(Nc4nc5c(F)cccc5s4)sc3c2s1 | > 11.2 | > 11.2 | > 11.2 | > 11.2 | > 11.2 | 0 |  | 100 | 5.21 | 50 | 
O=C(Nc1nnc(-c2ccc3c(c2)CCCC3)o1)c1cc(Cl)sc1Cl | > 11.8 | > 11.8 | 3.88 (≈ 9.83 µM) | 3.79 (≈ 9.63 µM) | 6.13 (≈ 15.5 µM) | 0 |  | 100 | 4.49 | 50 | 
CC(C)c1ccc2nc(Nc3nc4ccc(S(C)(=O)=O)cc4s3)sc2c1 | > 12.1 | > 12.1 | > 12.1 | > 12.1 | 3.92 (≈ 9.71 µM) | 0 |  | 100 | 4.95 | 25 | 
Fc1cccc2sc(Nc3nc4c(s3)CCCC4)nc12 | > 9.16 | > 9.16 | > 9.16 | > 9.16 | > 9.16 | 0 |  | 100 | 4.36 | 50 | 
CC(=O)Nc1ccc2nc(Nc3nc4ccc(C(C)C)cc4s3)sc2c1 | > 11.5 | 2.19 (≈ 5.72 µM) | 2.37 (≈ 6.2 µM) | 4.49 (≈ 11.7 µM) | 4.12 (≈ 10.8 µM) | 0 |  | 100 | 5.09 | 25 | 
CC1CCc2c(sc(Nc3nc4c(F)cccc4s3)c2C(N)=O)C1 (centres undefined) | > 10.8 | 2.69 (≈ 7.46 µM) | 4.66 (≈ 12.9 µM) | 2.31 (≈ 6.39 µM) | 3.51 (≈ 9.71 µM) | 0 |  | 100 | 4.99 | 25 | 
COc1ccc2nc(Nc3nc(-c4ccccn4)cs3)sc2c1 | 0.129 (≈ 0.378 µM) | 0.312 (≈ 0.915 µM) | < 0.102 | < 0.102 | 0.323 (≈ 0.949 µM) | 0 |  | 100 | 2.61 | 25 | 
CCOc1cccc2sc(Nc3nc4ccc5sc(C)nc5c4s3)nc12 | > 12 | > 12 | > 12 | > 12 | > 12 | 0 |  | 100 | 4.49 | 50 | 
CCOC(=O)c1sc(Nc2nc3c(F)cccc3s2)nc1C | > 10.1 | > 10.1 | > 10.1 | > 10.1 | 6.9 (≈ 20.4 µM) | 0 |  | 100 | 4.99 | 50 | 
CS(=O)(=O)c1ccc2nc(Nc3nc4c(F)cccc4s3)sc2c1 | > 11.4 | 6.16 (≈ 16.2 µM) | > 11.4 | > 11.4 | > 11.4 | 0 |  | 100 | 4.49 | 25 | 
COC(=O)c1ccc(CSc2ccc(NC(=O)C(C)C)nn2)o1 | > 10.1 | > 10.1 | > 10.1 | > 10.1 | > 10.1 | 0 |  | 100 | 6.15 | 0 | 0
O=C(Cc1cc(-c2ccc(Cl)cc2)on1)Nc1cccnc1 | 1.19 (≈ 3.8 µM) | > 9.41 | 2.25 (≈ 7.18 µM) | > 9.41 | > 9.41 | 0 |  | 100 | 1.77 | 0 | 75
COc1cccc2sc(Nc3nnc(-c4cccs4)o3)nc12 | 1.83 (≈ 5.54 µM) | 1.25 (≈ 3.78 µM) | 0.313 (≈ 0.947 µM) | 0.346 (≈ 1.05 µM) | 3.17 (≈ 9.6 µM) | 0 |  | 100 | 5.09 | 50 | 
Cc1cc(C)c2sc(NC(=O)c3nc4ccccc4s3)nc2c1 | > 10.2 | > 10.2 | > 10.2 | > 10.9 | > 10.2 | 0 |  | 100 | 2.5 | 25 | 
COc1ccc(NC(=O)c2oc3ccccc3c2NC(=O)c2cccc(Cl)c2)c(OC)c1 | > 13.5 | > 13.5 | > 13.5 | > 13.5 | > 13.5 | 25 |  | 100 | 4.49 | 0 | 
Cc1c(Cl)ccc2sc(NC(=O)c3ccc(S(=O)(=O)N4CC(C)CC(C)C4)cc3)nc12 (centres undefined) | > 14.3 | > 14.3 | > 14.3 | > 15.3 | 4.64 (≈ 9.71 µM) | 0 |  | 100 | 1.07 | 80 | 
O=C(Nc1nc2c(Cl)ccc(Cl)c2s1)C1=COCCO1 | > 9.93 | > 9.93 | > 9.93 | > 10.6 | > 9.93 | 0 |  | 100 | 3.97 | 25 | 
